The text below walks through data of PubChem BioAssay AID588478 (ICCB-Longwood Screening Facility, Harvard Medical School, 2011).

The inhibition is the relative decrease from the control value, in per cent.

In all, about 330,000 compounds went through this assay and about 1,100 (0.33%) were called active.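 Rule for the calls: active = mean inhibition over replicate wells above about 20% (limit read from the data); inactive = the rest.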 Only a selection was taken, and actives are over-represented in it overall.

Sequence of Ubiquitin carboxyl-terminal hydrolase isozyme L5 (Homo sapiens) (Q9Y5K5 whole entry, looked up): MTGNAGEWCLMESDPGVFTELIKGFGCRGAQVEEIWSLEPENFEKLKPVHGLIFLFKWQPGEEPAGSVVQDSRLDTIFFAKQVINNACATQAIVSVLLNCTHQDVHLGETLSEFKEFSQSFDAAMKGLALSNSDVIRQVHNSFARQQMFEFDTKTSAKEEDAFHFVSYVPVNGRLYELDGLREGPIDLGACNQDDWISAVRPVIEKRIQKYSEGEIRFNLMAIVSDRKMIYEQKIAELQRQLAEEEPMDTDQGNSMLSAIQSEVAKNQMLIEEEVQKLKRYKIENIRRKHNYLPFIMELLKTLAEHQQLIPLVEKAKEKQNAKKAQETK

In this experiment the target is Ubiquitin carboxyl-terminal hydrolase isozyme L5 (Homo sapiens) (UniProt Q9Y5K5). The experiment in a line: proteasome-bound UCH37 DUB activity blockers – biochemical, Ub-AMC cleavage, fluorescence, primary screen (AID 588478).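 Note: 0% = compound-free wells with enzyme and 100% = wells lacking proteasome.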 To be noted: purified proteasome/UCH37, Ub-AMC cleavage fluorescence; active compounds read high; concentration not given here. Put shortly:
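Schedule: 30 min plus 25 min, room temperature / Material: human UCH37 within purified proteasomes / Technique: AMC fluorescence intensity at 355/460 nm / Buffer or medium: pH 7.4 Tris-HCl (50 mM) with ovalbumin, ATP-MgCl2, DTT / Controls: wells without proteasome as full block, compound-free enzyme plus substrate as uninhibited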
As for `CCC1SC(C)CC(=NNC(N)=O)C1C` (stereo unspecified), the inhibition is 1.74% (inactive).

Take `CN=C1C=C/C(=N/N=c2\ccn(O)cc2C)C=C1C`: the inhibition is 23.6% (active).

For `COc1cccc(C2/C(=C(/O)c3ccc(F)cc3)C(=O)C(=O)N2CCN(C)C)c1` (stereo unspecified), the inhibition is 26.3% (active).

For `Cc1nc(NC(=O)C2CCCCC2)sc1C`, the inhibition is 1.92% (inactive).

Take `CCN(CC)C(=O)c1nc[nH]c1C(=O)N(C)Cc1ccccc1`: the inhibition was 26.1% (active).

Take `O=C(CNC(=O)c1cccc(Cl)c1)NN=Cc1cccnc1`: the inhibition is 3.41% (inactive).

Consider `CCCC=NNc1nnc(Cc2ccc(OC)c(OC)c2)c(=O)[nH]1`, for which the inhibition is 2.12% (inactive).

`C=CCN1C(=O)c2ccc(C(=O)N3CCC(C(=O)OCC)CC3)cc2C1=O`: the inhibition was -0.969% (inactive).

In the case of `O=C(NN=Cc1cccs1)c1cc(-c2ccc(Cl)s2)[nH]n1`, the inhibition is 4.08% (inactive).

With `Cc1nnc(NN=Cc2ccccn2)[nH]c1=O`, the inhibition is 1.91% (inactive).

As to `COc1ccccc1C=NNc1cc(C)nc2ccc(C)cc12`, the inhibition is -45.9% (inactive).

On to `COc1ccc(Br)cc1C=Nn1c(COc2ccccc2)n[nH]c1=S`, for which the inhibition is 3.72% (inactive).

In the case of `O=C1c2ccccc2NC(c2ccc(-c3cccc(Cl)c3)o2)N1O` (stereo unspecified), the inhibition is -14.2% (inactive).

As to `C(=NNc1nc(N2CCOCC2)nc(N2CCOCC2)n1)c1cccnc1`, the inhibition is 2.78% (inactive).

Take `Cn1nnnc1SCC(=O)N1CCN(C(c2ccccc2)c2ccccc2)CC1`: the inhibition was 2.55% (inactive).

`C#CCOCCOCCOCCNc1nc(N2CCN(C(=O)[C@H](CCCN=C(N)N)n3cc(C(N)[C@@H](C)CC)nn3)CC2)nc(N2CCN(C(=O)[C@H](CO)n3cc([C@@H](N)C(C)C)nn3)CC2)n1` (stereo partly specified): the inhibition is 3.95% (inactive).

Take `CCCn1nc(Oc2nc(NC(C)C)nc(N(C)C)n2)ccc1=O`: the inhibition is 6.24% (inactive).

For the molecule `COC(=O)c1ccc(-c2ccc(C=NN3C(=O)C4C5C=CC(CC5)C4C3=O)o2)cc1` (stereo unspecified), the inhibition was -1.63% (inactive).

Regarding `CC(=O)n1cc(C=NNC(=O)c2ccc(Cl)cc2)c2ccccc21`, the inhibition is 2.16% (inactive).

In the case of `CC(=O)NC1CCCN(O)C(=O)C=C(C)CCOC(=O)C(NC(C)=O)CCCN(O)C(=O)C=C(C)CCOC(=O)C(NC(C)=O)CCCN(O)C(=O)C=C(C)CCOC1=O` (stereo unspecified), the inhibition was -0.932% (inactive).

`O=C(N[C@@H](Cc1ccccc1)C(=O)OCc1ccccc1)c1nc[nH]c1C(=O)N[C@@H](Cc1ccccc1)C(=O)OCc1ccccc1`: the inhibition is 31.8% (active).

For the molecule `CC(C)NC(=O)CC(=O)NN=Cc1ccccc1F`, the inhibition is 4.78% (inactive).

Take `CC(CC(C)(C)c1ccccc1)=NNS(=O)(=O)c1ccccc1`: the inhibition was 3.32% (inactive).

As for `Cc1cccc(C=NNC(=O)Cn2nccc2C)n1`, the inhibition is -0.386% (inactive).

Regarding `O=C(O)c1ccc2c(c1)C(=O)N(NC(=O)c1ccc(O)cc1)C2=O`, the inhibition is 7.31% (inactive).

On to `CCS(=O)(=O)N1CCCC(C(=O)NCc2ccc(C)cc2)C1` (stereo unspecified), for which the inhibition was 9.8% (inactive).

`COc1cc(C=NNS(=O)(=O)c2ccc(C)cc2)ccc1OCc1ccc(C(=O)O)cc1`: the inhibition was 3.97% (inactive).

`CCCCCCC(=O)NN=CCc1ccccc1`: the inhibition was 0.89% (inactive).

For the molecule `O=C1/C(=C\Nc2ccccc2)CCN1c1ncccn1`, the inhibition is 21% (active).

For `Nc1nnnn1N=Cc1cc(Cl)ccc1O`, the inhibition is -10.7% (inactive).

With `CN(Cc1ccccc1)C(=O)c1cccc(C(=O)N(C)Cc2ccccc2)c1`, the inhibition was 0.499% (inactive).

With `CC(C)(C)c1ccc(C=NNC(=S)Nc2cccnc2)cc1`, the inhibition is 2.4% (inactive).

For `COc1ccc(C(=O)OCC(=O)Nc2ccc3[nH]c(=O)[nH]c3c2)c(OC)c1OC`, the inhibition is 0.187% (inactive).

As for `Cc1ccc(Nc2cc(C)nc3c(C)ccc([N+](=O)[O-])c23)cc1`, the inhibition was 42.3% (active).

For the molecule `COc1ccc(OCC(=O)NN=C(C)CC(=O)Nc2ccc(OC)cc2[N+](=O)[O-])cc1`, the inhibition is 5.56% (inactive).

Regarding `COc1ccc2c(c1)c(C(=O)NN=Cc1ccc(Br)cc1)c(C)n2C`, the inhibition was 2.61% (inactive).

As for `O=[N+]([O-])c1ccc2c(c1)Nc1nc3ccccc3nc1N2`, the inhibition was 0.978% (inactive).

On to `Cn1cccc1/C=C1\SC(=S)N(NC(=O)c2ccc(Cl)cc2)C1=O`, for which the inhibition is 1.88% (inactive).

In the case of `Cc1cc(C)c[n+](-c2[nH]c(=O)sc2C=NNC([S-])=Nc2ccccc2)c1`, the inhibition was 23% (active).

On to `O=c1[nH]n2c(=O)c3c([nH]c2c1N=Nc1ccccc1)CCC3`, for which the inhibition is 22.1% (active).

`COc1ccc(NC(=O)ON=Cc2ccccc2)cc1`: the inhibition is 2.45% (inactive).

Take `COc1ccccc1Oc1ccc(N/C=C2/CCCC2=O)cc1`: the inhibition was 3.61% (inactive).

For the molecule `COc1cccc(C=NNC(=S)NC2CC3CCC2C3)c1OC` (stereo unspecified), the inhibition was 2.43% (inactive).

`CCS(=O)(=O)N1CCCC(C(=O)NCCCN(C)Cc2ccccc2)C1` (stereo unspecified): the inhibition is 29% (active).

In the case of `CCCCCCCNC(=O)C1(CC2CC(c3cccc(Br)c3)=NO2)CCN(C(=O)c2cc(OCC)c(OCC)c(OCC)c2)CC1` (stereo unspecified), the inhibition is 3.99% (inactive).

For `CN(C)c1nc(NN=Cc2c[nH]c3ccccc23)nc(N2CCOCC2)n1`, the inhibition was 5.58% (inactive).

As to `COc1ccc(Cn2nnc3c(=O)[nH]c(C4CCN(C(=O)c5ccccc5Cl)CC4)nc32)cc1`, the inhibition was 35.6% (active).

Take `Oc1ccc(C=NNC(=S)Nc2cccnc2)c(O)c1O`: the inhibition was 22.7% (active).

In the case of `N#CCC(=O)NN=Cc1cn(Cc2cccc3ccccc23)c2ccccc12`, the inhibition is 1.26% (inactive).

Regarding `Cc1nnsc1C(=O)NN=Cc1ccccc1`, the inhibition is -1.09% (inactive).

As for `C=CCc1c(C)nc(-c2ccccc2)nc1NN=C(C)c1ccc(N)cc1`, the inhibition is 5.32% (inactive).

`CC(=O)CC(CC(=O)NC1CCCCC1)c1ccccc1` (stereo unspecified): the inhibition is 3.65% (inactive).

Consider `O=C(O)c1cc(NN=Cc2ccncc2)ccc1Cl`, for which the inhibition is 14.4% (inactive).

Take `CC1(C)CC(=O)CC(=NNC(=O)c2ccc(-c3ccccc3)cc2)C1`: the inhibition is 3.09% (inactive).

Regarding `COC(=O)c1ccc(C=NNC(=O)CNc2cccc(C)c2)cc1`, the inhibition was 1.65% (inactive).

Take `CCCOc1ccc(CNC(=O)C2CCN(c3nn4c(=O)cc(C)nc4s3)CC2)cc1`: the inhibition was 1.32% (inactive).

With `O=[N+]([O-])c1cc(S(=O)(=O)N2CCCC2)ccc1NN=Cc1cccnc1`, the inhibition is 3.11% (inactive).

With `CCOc1cc(C=NNC(=O)C(=O)N2CCCC2)ccc1O`, the inhibition is 7.79% (inactive).

In the case of `COc1ccccc1/C=C/C=NN1CCN(Cc2ccc(Cl)cc2)CC1`, the inhibition is 5.57% (inactive).

For the molecule `COC(=O)[C@H](Cc1ccccc1)NC(=O)[C@@H]1C[C@H]1[C@@H](NC(=O)OCc1ccccc1)c1ccccc1`, the inhibition was 1.36% (inactive).

Regarding `N#C/C(=C\c1ccc(O)c(O)c1)C(=O)NCc1ccccc1`, the inhibition was 4.82% (inactive).

In the case of `COc1cc(C(C(=O)NC2CCCC2)N(C(=O)c2ccco2)c2ccccc2C(C)=O)cc(OC)c1OC` (stereo unspecified), the inhibition is 4.15% (inactive).

As for `O=C(Cc1ccccc1)NNC(=O)C1CCN(c2ncccn2)CC1`, the inhibition is -5.78% (inactive).

Regarding `COc1ccc(S(=O)(=O)/N=C2\C=C(NS(=O)(=O)c3ccccc3)C(=O)c3ccccc32)cc1`, the inhibition was 39.6% (active).

On to `CCCn1c(C2CCCN2c2nc(-c3ccc(C)cc3)cs2)nc2cc(Cl)c(N3CCCCC3)cc21` (stereo unspecified), for which the inhibition is 3.86% (inactive).

As to `Cc1cc(Nc2ccc(C(=O)N3CCCCC3)cc2)c2cccc(C)c2n1`, the inhibition was 7.53% (inactive).

Regarding `COc1cc(OC)cc(C(=O)NN=Cc2ccoc2)c1`, the inhibition is 1.2% (inactive).

For `COc1ccc(/C(O)=C2/C(=O)C(=O)N(CCCN(C)C)C2c2ccccc2)cc1OC` (stereo unspecified), the inhibition is 8.49% (inactive).

Consider `CC(C)(C)NN=Cc1cc(Cl)cc([N+](=O)[O-])c1O`, for which the inhibition is 6.29% (inactive).

For `C[n+]1cn(N=Cc2ccccc2)c2ccccc21`, the inhibition was 0.369% (inactive).

Turning to `CCN(CC)CCCC(C)n1c2nc(=O)[nH]c(=O)c-2nc2cc(Cl)ccc21` (stereo unspecified), the inhibition was 76% (active).

As to `O=C(/C=C/c1ccccc1)c1ccoc1`, the inhibition was 35.8% (active).

As for `CC(=NNC(=O)c1cccc(NN=C(C)c2ccco2)c1)c1ccco1`, the inhibition is 1.7% (inactive).

Consider `C=CCN1C=C2C(=O)C(C)(OC(=O)CCc3ccccc3)C(=O)C=C2C=C1c1ccc(C#N)cc1` (stereo unspecified), for which the inhibition is -31% (inactive).

With `CON=C(C(=O)N[C@@H]1C(=O)N2C(C(=O)O)=C(COC(N)=O)CS[C@H]12)c1ccco1`, the inhibition was -2.85% (inactive).

Turning to `CC(C)(C)c1ccc(OCc2ccc(C(=O)NN=C3CC4CC=CC34)cc2)cc1` (stereo unspecified), the inhibition is 2.62% (inactive).

As to `COc1ccc(C(=O)NCC(=O)NN=Cc2cn[nH]c2-c2ccccc2)cc1`, the inhibition is 1.68% (inactive).

In the case of `O=C(O)C(c1ccccc1)N1C(=O)/C(=C\c2ccc(-c3cccc(Cl)c3)o2)SC1=S` (stereo unspecified), the inhibition is 37.5% (active).

In the case of `Cc1ccc(C=NN2CCN(Cc3ccccc3)CC2)o1`, the inhibition was 1.82% (inactive).

For `N#CC(=NNc1cc(Cl)cc(Cl)c1)c1nnc2n1CCCCC2`, the inhibition is 3.3% (inactive).

In the case of `COc1ccc(CNC(=O)C2(CC3CC(c4ccccc4)=NO3)CCN(C(=O)c3cccc(O)c3)CC2)cc1` (stereo unspecified), the inhibition is 4.4% (inactive).

As to `Oc1ccc(N=Nc2nccs2)c(O)c1`, the inhibition is 24.4% (active).

For `CCOC(=O)N1CCN(C(=O)C(C)NC(=O)c2ccco2)CC1` (stereo unspecified), the inhibition was 1.14% (inactive).

For `S=c1[nH]nc(-c2cccc(Cl)c2)n1N=Cc1ccc(-c2ccccc2Br)o1`, the inhibition is 8% (inactive).

Regarding `O=C(NN=Cc1ccco1)c1cc(=O)[nH]c2ccccc12`, the inhibition is 7.58% (inactive).

Consider `O=c1ccc2c(-c3ccccc3S(=O)(=O)O)c3ccc(O)c(O)c3oc-2c1O`, for which the inhibition is 29% (active).

In the case of `CCCCCCCCn1c2c(c(=N)c3c1CCC3)CCCC2`, the inhibition is 25.7% (active).

As for `Cc1cc(N2C(=O)C(=O)/C(=C(/O)c3ccccc3)C2c2cccc(Br)c2)no1` (stereo unspecified), the inhibition was 21.7% (active).

`Cc1ccc(NC(=O)N2CCC(c3nc4c(nnn4Cc4c(F)cccc4Cl)c(=O)[nH]3)CC2)cc1`: the inhibition is 1.34% (inactive).

`COCc1c(C)cc(C)c(C=NO)c1C`: the inhibition is 3.47% (inactive).

Turning to `CN(C)c1ccc(C=NNC(=O)c2nonc2N)cc1[N+](=O)[O-]`, the inhibition was 20.3% (active).

For `CCN(CC)C(=O)N(CC)Cc1ccccc1`, the inhibition was -0.131% (inactive).

For `Cc1ccc(C=NNC(=O)c2cc([N+](=O)[O-])cc([N+](=O)[O-])c2)o1`, the inhibition is 5.25% (inactive).

As to `C=C1CC(C(=O)NN=Cc2ccccc2)C1`, the inhibition is 1.24% (inactive).

Regarding `CSc1cc(C=NO)c(SC)s1`, the inhibition was 3.15% (inactive).

For `N#CC(=C(O)CCl)c1nnc2n1CCCCC2`, the inhibition is 31.4% (active).
